Here are results for 30 compounds from ChEMBL document CHEMBL1133447, “Inhibition of protein synthesis by didemnins: cell potency and SAR” (J Med Chem, 2000).

Starred links: 1 amine or outer side, 2 acyl side, 3 side chain; linkers in the order of their positions; H or OH if unused. Positions of bridges follow the written chain, without caps; N, C: chain ends. Non-standard residues stand in square brackets, D forms with d. Residues, ends and D or L forms follow the SMILES beside them. ξ: configuration not given here. *: point of attachment. X1 = CC[C@H](C)[C@@H](N[*:1])[C@@H](O)CC(=O)O[C@H](C(=O)[C@H](C)C(=O)[*:2])C(C)C; Benzoyl(4-benzoyl) = O=C(c1ccccc1)c1ccc(C(=O)*)cc1; X2 = CC[C@H](C)[C@@H](N[*:1])[C@@H](O)CC(=O)[*:2]; Propanoyl(3-(4-MeO-Ph)) = COc1ccc(CCC(=O)*)cc1; NMeY = CN[C@@H](Cc1ccc(O)cc1)C(=O)O; NMeL = CN[C@@H](CC(C)C)C(=O)O; dHica = CC(C)C[C@@H](O)C(=O)O; dNMeL = CN[C@H](CC(C)C)C(=O)O; pGlu = O=C1CC[C@@H](C(=O)O)N1; NMeV = CN[C@H](C(=O)O)C(C)C; Hiv = CC(C)[C@H](O)C(=O)O; NMeA = CN[C@@H](C)C(=O)O; Lac = C[C@H](O)C(=O)O; OBn = c1ccc(CO*)cc1; Ahx = NCCCCCC(=O)O; ξP = O=C(O)C1CCCN1; βAla = NCCC(=O)O

The term IC50 denotes the concentration that inhibits the measured activity by half. High values mean weaker potency in that assay, low ones greater potency in that assay.

The species named for the assay is Oryctolagus cuniculus. The experiment in a line: In vitro inhibition of protein synthesis in tobacco mosaic virus mRNA-encoded proteins in rabbit reticulocyte lysate. The format is functional. The essentials:
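Cell-free translation in rabbit reticulocyte lysate programmed with tobacco mosaic virus mRNA. Protein synthesis was measured as [³⁵S]methionine incorporation into the encoded proteins across a range of inhibitor concentrations, and IC50 was derived from the concentration dependence.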
The compound `COc1ccc(C[C@@H](C(=O)NCCNC(=O)[C@H](CC(C)C)N(C)C(=O)[C@@H]2CCCN2C(=O)[C@H](C)O)N(C)C(=O)C2CCCN2C(=O)[C@H](CC(C)C)NC(=O)[C@@H](C)NC(=O)OCc2ccccc2)cc1` (stereo not given in full) returned an IC50 of 275 µM.

On to `COc1ccc(C[C@@H](C(=O)O[C@H](C)[C@H](NC(=O)[C@@H](CC(C)C)N(C)C(=O)[C@@H]2CCCN2C(=O)[C@H](C)O)C(=O)N2CCCCNC(=O)[C@H](C)C(=O)[C@H](C(C)C)OC(=O)C[C@H](O)[C@H]2CC(C)C)N(C)C(C)=O)cc1`, for which the 50% inhibitory concentration (IC50) is over 1000 µM.

With `CC[C@H](C)[C@H]1NC(=O)[C@@H](NC(=O)[C@@H](CC(C)C)N(C)C(=O)[C@@H]2CCCN2C(=O)[C@H](C)OC(C)=O)[C@@H](C)OC(=O)[C@H](Cc2ccc(OC)cc2)N(C)C(=O)[C@@H]2CCCN2C(=O)[C@H](CC(C)C)NC(=O)[C@@H](C)C(=O)[C@H](C(C)C)OC(=O)C[C@@H]1OC(C)=O`, the half-maximal inhibitory concentration (IC50) stood at 10 µM. In other words, the double-digit micromolar range.

Turning to `CSCC[C@H](N)C(=O)N[C@@H](CCC(=O)O)C(=O)N[C@@H](Cc1c[nH]cn1)C(=O)N[C@@H](Cc1ccccc1)C(=O)N[C@@H](CCCN=C(N)N)C(=O)N[C@@H](Cc1c[nH]c2ccccc12)C(=O)NCC(=O)O`, half-maximal inhibition (IC50) required 4 µM.

Turning to `CC[C@H](C)[C@H]1NC(=O)[C@@H](NC(=O)[C@@H](CC(C)C)N(C)C(=O)[C@@H]2CCCN2C(=O)[C@H](C)O)[C@@H](C)OC(=O)[C@@H]2CCc3ccccc3N2C(=O)[C@@H]2CCCN2C(=O)[C@H](CC(C)C)NC(=O)[C@@H](C)C(=O)[C@H](C(C)C)OC(=O)C[C@@H]1O`, the IC50 was determined as 2.7 µM.

For `COc1ccc(C[C@H]2C(=O)O[C@H](C)[C@H](NC(=O)[C@@H](CC(C)C)N(C)C(=O)[C@@H]3CCCN3C(=O)[C@H](C)O)C(=O)N[C@H](C(C)C)[C@@H](O)CC(=O)O[C@@H](C(C)C)C(=O)[C@H](C)C(=O)N[C@@H](CC(C)C)C(=O)N3CCC[C@H]3C(=O)N2C)cc1`, the half-maximal inhibitory concentration (IC50) is 3 µM.

In turn, `COc1ccc(C[C@H]2C(=O)O[C@H](C)[C@H](NC(=O)[C@@H](CC(C)C)N(C)C(=O)C3CCCN3C(=O)[C@H](C)O)C(=O)N[C@H](C(C)C)[C@@H](O)CC(=O)O[C@@H](C(C)C)C(=O)[C@H](C)C(=O)N[C@@H](CC(C)C)C(=O)N3CCCC3C(=O)N2C)cc1` (stereo not given in full) registered an IC50 of 1 µM. Against the preceding compound, the IC50 is about 3-fold lower.

The compound `COc1ccc(C[C@H]2C(=O)N[C@@H](C)C(=O)N(C)[C@H]3Cc4ccc(cc4)Oc4cc(ccc4OC)C[C@@H](C(=O)N[C@H](C)C(=O)N[C@@H](C)C(=O)N2C)N(C)C3=O)cc1` registered a concentration for half-maximal inhibition (IC50) of 0.05 µM.

With `CC[C@H](C)[C@H]1NC(=O)[C@@H](NC(=O)[C@@H](CC(C)C)N(C)C(=O)C2CCCN2)[C@@H](C)OC(=O)[C@H](Cc2ccc(OC)cc2)N(C)C(=O)C2CCCN2C(=O)[C@H](CC(C)C)NC(=O)[C@@H](C)C(=O)[C@H](C(C)C)OC(=O)C[C@@H]1O` (stereo not given in full), it took 4.3 µM to reach half-maximal inhibition (IC50).

Consider `CC[C@H](C)[C@H]1NC(=O)[C@@H](NC(=O)[C@@H](CC(C)C)N(C)C(=O)C2C=CCN2C(=O)OC(C)(C)C)[C@@H](C)OC(=O)[C@H](Cc2ccc(OC)cc2)N(C)C(=O)C2CCCN2C(=O)[C@H](CC(C)C)NC(=O)[C@@H](C)C(=O)[C@H](C(C)C)OC(=O)C[C@@H]1O` (stereo not given in full), for which half-maximal inhibition (IC50) required 5.3 µM.

In the case of `CC[C@H](C)[C@H]1NC(=O)[C@@H](NC(=O)[C@@H](CC(C)C)N(C)C(=O)C2CCCN2C(=O)[C@H](C)O)[C@@H](C)OC(=O)[C@H](CC(C)C)N(C)C(=O)C2CCCN2C(=O)[C@H](CC(C)C)NC(=O)[C@@H](C)C(=O)[C@H](C(C)C)OC(=O)C[C@@H]1O` (stereo not given in full), inhibition was half-maximal at 9 µM (IC50). This IC50 is about 1.7-fold higher than that of the compound before.

As for `C=CCOC(=O)N[C@@H](CC(C)C)C(=O)N1CCC[C@H]1C(=O)N(C)[C@@H](Cc1ccc(OC)cc1)C(=O)O[C@H](C)[C@H](NC(=O)[C@@H](CC(C)C)N(C)C(=O)[C@@H]1CCCN1C(=O)[C@H](C)O)C(=O)OCC[Si](C)(C)C`, the half-inhibitory concentration (IC50) is 112 µM.

`CC[C@H](C)[C@H]1NC(=O)[C@@H](NC(=O)[C@@H](CC(C)C)N(C)C(=O)C2C=CCN2)[C@@H](C)OC(=O)[C@H](Cc2ccc(OC)cc2)N(C)C(=O)C2CCCN2C(=O)[C@H](CC(C)C)NC(=O)[C@@H](C)C(=O)[C@H](C(C)C)OC(=O)C[C@@H]1O` (stereo not given in full): 4.3 µM corresponded to half-maximal inhibition (IC50).

Turning to `CC[C@H](C)[C@H]1NC(=O)[C@@H](NC(=O)[C@@H](CC(C)C)N(C)C(=O)C2CCCN2C(=O)[C@H](C)O)[C@@H](C)OC(=O)[C@H](Cc2ccccc2)N(C)C(=O)C2CCCN2C(=O)[C@H](CC(C)C)NC(=O)[C@@H](C)C(=O)[C@H](C(C)C)OC(=O)C[C@@H]1O` (stereo not given in full), the half-maximal inhibitory concentration (IC50) was 2.5 µM.

As to `CC[C@H](C)[C@H]1NC(=O)[C@@H](NC(=O)[C@@H](CC(C)C)NC)[C@@H](C)OC(=O)[C@H](Cc2ccc(OC)cc2)N(C)C(=O)C2CCCN2C(=O)[C@H](CC(C)C)NC(=O)[C@@H](C)C(=O)[C@H](C(C)C)OC(=O)C[C@@H]1O` (stereo not given in full), half-maximal inhibition (IC50) was put at 5.4 µM.

In turn, `CC(=O)O[C@H](C)[C@H](NC(=O)[C@H](CC(C)C)N(C)C(=O)[C@@H]1CCCN1C(=O)[C@H](C)O)C(=O)OCc1ccccc1` (H-[Lac]P[NMeL]T(Ac)-OBn) had a 50% inhibitory concentration (IC50) of 276 µM. Compared with the last compound, the IC50 is about 51-fold higher.

Compound `COc1ccc(CCC(=O)O[C@H](C)[C@H](NC(=O)[C@H](CC(C)C)N(C)C(=O)[C@@H]2CCCN2C(=O)[C@H](C)O)C(=O)OCc2ccccc2)cc1` (H-[Lac]P[NMeL]T(Propanoyl(3-(4-MeO-Ph)))-OBn) returned an IC50 of 405 µM. This IC50 and that of the compound before are within 1.5-fold of each other.

Compound `CC[C@H](C)[C@H]1NC(=O)[C@@H](NC(=O)[C@@H](CC(C)C)N(C)C(=O)[C@@H]2CCCN2C(=O)[C@H](C)O)[C@@H](C)OC(=O)[C@H](Cc2ccc(OC)cc2)N(C)C(=O)[C@@H]2CCCN2C(=O)[C@H](CC(C)C)NC(=O)[C@H](C(C)C)OC(=O)C[C@@H]1O` (H-[Lac]P[dNMeL]T[X2][Hiv]LP[NMeY](Me); ester 4-C) had a concentration for half-maximal inhibition (IC50) of 1.3 µM.

For `CC[C@H](C)[C@@H]1NC(=O)[C@@H]2CCCN2C(=O)[C@@H](CC(C)C)OC(=O)CCNC(=O)[C@H](C)N(C)C(=O)[C@H](C(C)C)N(C)C1=O` (cyclo(I[NMeV][NMeA][βAla][dHica]P)), the IC50 is over 1000 µM.

In turn, `CC[C@H](C)[C@H]1NC(=O)[C@@H](NC(=O)[C@@H](CC(C)C)N(C)C(=O)CCCCCNC(=O)c2ccc(C(=O)c3ccccc3)cc2)[C@@H](C)OC(=O)[C@H](Cc2ccc(OC)cc2)N(C)C(=O)C2CCCN2C(=O)[C@H](CC(C)C)NC(=O)[C@@H](C)C(=O)[C@H](C(C)C)OC(=O)C[C@@H]1O` (stereo not given in full) ({Benzoyl(4-benzoyl)-Ahx}-[dNMeL]T[X1]L[ξP][NMeY](Me); ester 2-C) had a 50% inhibitory concentration (IC50) of 24 µM.

Turning to `CC[C@H](C)[C@H]1NC(=O)[C@@H](NC(=O)[C@@H](CC(C)C)N(C)C(=O)CNC(=O)c2ccc(C(=O)c3ccccc3)cc2)[C@@H](C)OC(=O)[C@H](Cc2ccc(OC)cc2)N(C)C(=O)C2CCCN2C(=O)[C@H](CC(C)C)NC(=O)[C@@H](C)C(=O)[C@H](C(C)C)OC(=O)C[C@@H]1O` (stereo not given in full) ({Benzoyl(4-benzoyl)}-G[dNMeL]T[X1]L[ξP][NMeY](Me); ester 3-C), the 50% inhibitory concentration (IC50) worked out at 4.5 µM. Compared with the last compound, the IC50 is about 5.3-fold lower.

`CC[C@H](C)[C@H]1NC(=O)[C@@H](NC(=O)[C@@H](CC(C)C)N(C)C(=O)c2ccc(C(=O)c3ccccc3)cc2)[C@@H](C)OC(=O)[C@H](Cc2ccc(OC)cc2)N(C)C(=O)C2CCCN2C(=O)[C@H](CC(C)C)NC(=O)[C@@H](C)C(=O)[C@H](C(C)C)OC(=O)C[C@@H]1O` (stereo not given in full) ({Benzoyl(4-benzoyl)}-[dNMeL]T[X1]L[ξP][NMeY](Me); ester 2-C): 4 µM corresponded to half-maximal inhibition (IC50).

`O=C(O)C1=CC(=C(c2ccc(O)c(C(=O)O)c2)c2ccc(O)c(C(=O)O)c2)C=CC1=O` [AURINTRICARBOXYLIC ACID] displayed an IC50 of 10 µM.

`C=C(NC(=O)C(=C)NC(=O)c1ccc2c(n1)-c1coc(n1)C(=C)NC(=O)C(=C)NC(=O)c1nc(oc1C)C(=C)NC(=O)C(C(C)(C)O)NC(=O)C(=C)NC(=O)c1nc(oc1C)/C(=C/C)NC(=O)C(C(C)O)NC(=O)c1csc-2n1)C(N)=O` (stereo not given) [BERNINAMYCIN]: 600 µM corresponded to half-maximal inhibition (IC50).

`COc1ccc(C[C@H]2C(=O)N[C@@H](C)C(=O)N(C)[C@@H]3C(=O)N(C)[C@@H](Cc4ccc(O)c(c4)Oc4ccc(cc4)[C@@H]3O)C(=O)N[C@@H](C)C(=O)N[C@@H](C)C(=O)N2C)cc1` [BOUVARDIN]: the IC50 came out at 0.1 µM.

Consider `C[C@@H]1C[C@@H]([C@H](O)CC2CC(=O)NC(=O)C2)C(=O)[C@@H](C)C1` [CYCLOHEXIMIDE], for which the half-maximal inhibitory concentration (IC50) was found to be 5 µM.

The compound `CC[C@H](C)[C@H](NC(=O)[C@H](Cc1ccccc1)NC(=O)[C@H](C)NC(=O)[C@H](CC(=O)O)NC(=O)[C@H](CCCCN)NC(=O)[C@H](CO)NC(=O)[C@@H]1CCCN1C(=O)[C@@H]1CCC(=O)N1)C(=O)NCC(=O)N[C@@H](CC(C)C)C(=O)N[C@@H](CCSC)C(N)=O` [ELEDOISIN] ([pGlu]PSKDAFIGLM-NH2) displayed a 50% inhibitory concentration (IC50) of 500 µM.

Turning to `CC(=O)O[C@H]1C[C@@]2(C)[C@@H](C[C@@H](O)[C@H]3[C@@]4(C)CC[C@@H](O)[C@@H](C)[C@@H]4CC[C@@]32C)/C1=C(\CCC=C(C)C)C(=O)O` [FUSIDIC ACID], the half-maximal inhibitory concentration (IC50) was 400 µM.

Regarding `C/C1=C\[C@H](C)C[C@H](C)OC(=O)C[C@H](c2ccc(O)cc2)NC(=O)[C@@H](Cc2c(Br)[nH]c3ccccc23)N(C)C(=O)[C@H](C)NC(=O)[C@@H](C)C1` [JASPAMIDE], the half-inhibitory concentration (IC50) was over 500 µM.

Turning to H-ELNFTPNWGT-NH2, the IC50 is over 1000 µM.
